# Experimental data from different studies.
# Protocols differ between the studies behind these lines.
# Target: Serine/threonine-protein kinase OSR1 (OXSR1, Homo sapiens, UniProt O95747)
SMILES,assay,conditions,remaining binding [%]
N[C@H]1CCN(c2nccc(-c3cnn4ncccc34)n2)C1,binding,1 µM,86
O=C(NCCCN1CCOCC1)c1ccc(Nc2ncc(Cl)c(-c3ccc(Cl)s3)n2)cc1,"binding, competition with immobilised ligand",1 µM,79
CN(C)c1nccc(-c2cnn3ncccc23)n1,binding,1 µM,100
O=C(NCC1CCOCC1)c1n[nH]cc1NC(=O)c1c(F)cccc1F,"binding, competition with immobilised ligand",1 µM,73
O=S(=O)(NC1CCC(c2cc(F)ccc2F)(S(=O)(=O)c2ccc(Cl)cc2)CC1)C(F)(F)F (stereo not shown),"cell-free assay, competition with immobilised ligand",1 µM,91
COc1cnc(Nc2cccc(S(N)(=O)=O)c2)nc1N1CCN(c2ccccc2)CC1,"binding, competition with immobilised ligand",1 µM,90
O=C(c1ccc(Nc2nccc(-c3cc4ccccc4s3)n2)cc1)N1CCC(N2CCCC2)CC1,"binding, competition with immobilised ligand",1 µM,100
CS(=O)(=O)N1CCCC(NC(=O)[C@H](CCC2CCCCC2)NC(=O)c2ccc(CNc3ncnc4c3nnn4-c3ccccc3)cc2)C1 (stereo partly shown),"cell-free assay, competition with immobilised ligand",0.1 µM,100
COc1cnc(Nc2cccc(S(N)(=O)=O)c2)nc1N1CCN(c2ccccc2)C(=O)C1,"binding, competition with immobilised ligand",1 µM,100
CN(c1nccc(-c2cnn3ncccc23)n1)C1CC1,binding,1 µM,100
C[C@@H](c1ccc(-n2cnc3c(N)ncnc32)cc1)N1CCc2nn(C)c(Cc3ccccc3)c2C1=O,"binding, competition with immobilised ligand",0.1 µM,72
COc1ccnn2ncc(-c3ccnc(N(C)C)n3)c12,binding,1 µM,87
CNC(=O)c1ccc(Nc2ncc(C(F)(F)F)c(NCc3nccnc3N(C)S(C)(=O)=O)n2)cc1,"cell-free assay, competition with immobilised ligand",0.1 µM,100
CCN1CCN(Cc2ccc(C(=O)Nc3ccc(C)c(Oc4ccc5c(c4)CC(=O)N5)c3)cc2C(F)(F)F)CC1,"binding, competition with immobilised ligand",1 µM,97
F[C@@H]1CCN(c2nccc(-c3cnn4ncccc34)n2)C1,binding,1 µM,100
C[C@H](c1cccc(C#N)c1)n1cc(Cl)cc(C(N)=O)c1=N,"cell-free assay, competition with immobilised ligand",1 µM,81
Cc1cnc(Nc2ccc(C(=O)N3CCC(N4CCCC4)CC3)cc2)nc1-c1cc2ccccc2s1,"binding, competition with immobilised ligand",1 µM,81
O=C(N[C@H]1CCCCC/C=C\C2C[C@@]2(C(=O)O)NC(=O)[C@@H]2C[C@@H](Oc3ccncc3)CN2C1=O)OC1CCCC1 (stereo partly shown),"binding, competition with immobilised ligand",1 µM,75
C[C@H]1CCN(c2nccc(-c3cnn4ncccc34)n2)C1,binding,1 µM,76
O=C(O)[C@@H]1[C@@H](Cn2nnc3ccccc3c2=O)CC[C@H]1C(=O)c1ccc(OCCC2CCOCC2)cc1,"cell-free assay, competition with immobilised ligand",1 µM,100
CN(C)c1ncc(F)c(-c2cnn3ncccc23)n1,binding,1 µM,95
FC(F)(F)Oc1cccc(-c2cnc3ccc(-c4ccncc4)nn23)c1,"cell-free assay, competition with immobilised ligand",5 µM,82
